# G6PDH counter: counter-screen for G6PDH assay hits: L. mesenteroides G6PDH inhibition; 200,000 tested, 0.12% active; Purified L. mesenteroides G6PDH, diaphorase/resazurin coupled fluorescence, 45 min; inhibition, % at 5 µM; in the data active means inhibition above about 50%
# Diaphorase act: counter-screen for diaphorase-based assays: diaphorase activators and chemical reducers. Diaphorase/resazurin coupled assay, resorufin fluorescence, 16 min; active compounds read high; 1 = vehicle wells, 0 = NADH-free wells. activation factor at 20 µM. 190,000 tested, 0.005% active. AID 1229;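 active means diaphorase activity raised at least twofold by the compound at 20 µM; inactive means activation factor below 2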
#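 Test system: Clostridium kluyveri diaphorase, purified enzyme; input: enzyme 0.07 U/mL final; buffer or medium: 50 mM HEPES pH 7.4 with 4.542 mM MgCl2, 0.005% Tween 20; also added: 0.114 mM NADH and 0.1 mM resazurin, final amounts; schedule: 16 min enzyme reaction, ambient temperature; technique: fluorescence of resorufin, 544 nm excitation, 590 nm emission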
# PfG6PD inh: PfG6PD (Plasmodium falciparum) enzyme inhibition; inhibition, % at 20 µM; 350,000 tested, 0.78% active; PfGluPho enzyme, NADPH resazurin-diaphorase fluorescence; AID 504690;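 active means inhibition reaching at least a set limit at 20 µM in the primary screen, cut at about 59% in these data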
# HKDC1 inh: blocks human hexokinase HKDC1 activity; recombinant HKDC1, G6PDH/diaphorase resazurin coupled fluorescence; inhibition, % at 20 µM; 340,000 tested, 0.16% active; AID 493160;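 active means inhibition above about 35% when tested at 20 µM, limit read from the data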
# Target sequence (Q2TB90 whole entry, looked up): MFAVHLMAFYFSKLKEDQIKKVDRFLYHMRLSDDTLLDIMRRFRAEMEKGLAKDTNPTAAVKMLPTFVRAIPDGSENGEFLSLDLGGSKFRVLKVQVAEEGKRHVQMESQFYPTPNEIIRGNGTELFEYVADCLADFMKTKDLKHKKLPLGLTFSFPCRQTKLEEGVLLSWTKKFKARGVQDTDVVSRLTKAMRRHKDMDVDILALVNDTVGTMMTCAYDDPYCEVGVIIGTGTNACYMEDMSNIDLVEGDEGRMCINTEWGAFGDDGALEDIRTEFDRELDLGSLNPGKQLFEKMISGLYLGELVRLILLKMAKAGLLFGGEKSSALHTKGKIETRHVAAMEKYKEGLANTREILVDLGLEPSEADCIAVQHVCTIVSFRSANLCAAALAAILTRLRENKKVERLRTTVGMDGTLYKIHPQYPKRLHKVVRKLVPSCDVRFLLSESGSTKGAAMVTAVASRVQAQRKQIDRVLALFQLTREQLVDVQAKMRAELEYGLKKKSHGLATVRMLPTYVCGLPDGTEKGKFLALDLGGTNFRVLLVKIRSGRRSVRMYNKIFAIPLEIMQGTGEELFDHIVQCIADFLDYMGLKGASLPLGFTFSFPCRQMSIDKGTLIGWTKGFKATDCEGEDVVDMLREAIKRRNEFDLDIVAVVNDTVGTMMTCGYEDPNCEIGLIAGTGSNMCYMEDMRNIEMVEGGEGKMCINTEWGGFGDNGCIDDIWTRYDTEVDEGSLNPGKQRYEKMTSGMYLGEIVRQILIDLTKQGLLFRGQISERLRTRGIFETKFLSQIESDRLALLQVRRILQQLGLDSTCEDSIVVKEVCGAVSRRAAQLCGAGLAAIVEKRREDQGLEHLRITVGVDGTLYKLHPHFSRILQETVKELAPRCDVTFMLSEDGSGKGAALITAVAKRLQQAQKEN
#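 Test system: recombinant HKDC1 (HK5) hexokinase enzyme, produced in-house / Doses: 20 µM test compound, 1% DMSO / Timing: 90 min, room temperature / Detection: G6PDH/diaphorase-coupled fluorescence, 1 mM NADP, 100 µM resazurin, 525/613 nm / Control set: DMSO wells with and without enzyme mix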
# Diaph inh CS: counter-screen for diaphorase-based assays: diaphorase inhibitors and chemical oxidizers | diaphorase resazurin-to-resorufin fluorescence, NADH, 16 min; bacterial (C. kluyveri) enzyme, not human | inhibition, % at 20 µM | 190,000 tested, 0.69% active | AID 1217;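 active means primary screen inhibition at 20 µM above a set limit, cut at about 50% in these data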
#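 System: Diaphorase enzyme from Clostridium kluyveri | Amount: Enzyme working solution with 0.14 U/mL diaphorase | Benchmarks: No-NADH positive control and DMSO neutral control | Signal: Fluorescence of resorufin formed from resazurin, Ex 544/Em 590 nm | Schedule: 16-min room-temperature incubation before reading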
# HKDC1 act conf: HKDC1 (human) activation, single-dose confirmed; recombinant HKDC1, G6PDH/diaphorase resazurin fluorescence; active compounds read low; 740 tested, 14% active; shares compounds with HKDC1 inh; inhibition, % at 20 µM;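 active means inhibition at or below a set negative limit, negative inhibition meaning the enzyme was activated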
# Numbers stand for hits; – = inactive; · = not tested or not shown. Sampled rows, rich in hits. Any-hit rate of the full collection: about 1.2%.
SMILES,G6PDH counter,Diaphorase act,PfG6PD inh,HKDC1 inh,Diaph inh CS,HKDC1 act conf
CC(=O)n1cc(N(C(=O)CCl)c2ccc(C)cc2)c2ccccc21,·,·,–,41,·,–
Fc1ccccc1N=C1NN=C(c2ccccc2)CS1,–,–,–,–,–,-53
COc1ccc2c(c1)CCc1c(C(=O)N3CCCc4ccccc43)noc1-2,–,–,–,38,–,–
COc1ccc(-n2nnnc2/C=C\Nc2ccc(C)cc2)cc1,·,·,–,–,·,·
COc1cccc2c1C(=O)C=C(C)C2=O,54,–,–,–,–,–
COc1cccc(CN2CC(C(=O)N(C)C3CCOCC3)CCC2=O)c1 (configuration not stated),·,·,–,–,·,·
Nc1c(C(=O)c2ccccc2)sc2nsc(SCCN3CCOCC3)c12,·,·,–,–,·,·
CCC(=O)Nc1c(C#N)c2nc3ccccc3nc2n1C1CCCCC1,–,–,–,–,–,·
COC(=O)N/N=C\c1c(C)[nH]n(-c2ccccc2)c1=O,–,–,–,–,–,·
CC1CCCC(NC(=O)COC(=O)CCC(=O)c2ccc(F)cc2)C1C (configuration not stated),·,·,–,–,·,·
CC(C(=O)O)N1C(=O)/C(=C/C=C/c2ccco2)SC1=S (configuration not stated),–,–,–,56,–,–
Fc1ccc(N=C2NN=C(c3cc(F)ccc3F)CS2)cc1,–,–,–,–,–,-132
O=C(Cn1cc(C(F)(F)F)ccc1=O)NCC1CCCO1 (configuration not stated),·,·,–,–,·,·
CC1=NOC(=O)/C1=C\c1ccc(-c2ccc(Br)cc2)o1,–,–,–,42,–,–
CCCc1nc(NC(=O)c2ccccc2)nc(NC(=O)c2ccccc2)n1,·,·,–,–,·,·
CCN(CC)c1nc(C=Cc2ccc(N(C)C)cc2)c2nccnc2n1,·,·,–,·,·,·
COCc1cc(SC2CCCCC2)nc(C)n1,–,–,–,46,–,–
Cc1ccc(S(=O)(=O)N2CCN(C(=O)c3cc4c(s3)CCCC4)CC2)cc1,·,·,–,–,·,·
CCC(CC)C(=O)NCCc1cc2ccc(C)cc2[nH]c1=O,–,–,–,–,–,·
O=[N+]([O-])c1ccc(Sc2nc3ccccc3o2)c([N+](=O)[O-])c1,–,–,–,35,–,–
CCCCCCn1c(=O)n2n(c1=O)[C@@H]1CN(S(=O)(=O)c3ccc(C)cc3)C[C@]1(O)[C@@H](OC(=O)NC1CCCC1)C2,·,·,–,·,·,·
O=C1/C(=C/c2cccnc2)CC/C1=C\c1cccnc1,–,–,–,–,–,·
CC(=O)Nc1ccc(S(=O)(=O)NCCC(=O)OC(C)C(=O)c2ccc(C)cc2)cc1 (configuration not stated),·,·,–,35,·,–
C/C(=N\NC(=O)c1cc(C2CC2)nc2ccccc12)c1ccc(O)cc1O,·,·,–,–,·,–
Oc1cc(-c2ccccc2)c2ccccc2c1,–,–,101,–,84,–
SMILES,G6PDH counter,Diaphorase act,PfG6PD inh,HKDC1 inh,Diaph inh CS,HKDC1 act conf
CC1=C(SCc2ccccc2)C(=O)c2ccccc2C1=O,·,·,105,44,·,–
CCC1C/C(=C\c2cccnc2)C(=O)/C(=C/c2cccnc2)C1 (configuration not stated),–,–,–,35,–,–
O=C(OCC(=O)N1CCN(C(=O)c2ccco2)CC1)c1cc(-c2ccccc2)nc2ccccc12,–,–,–,37,–,–
[S-]c1nnc(-c2ccc(Br)cc2)n1-c1ccccc1.[Zn+2],·,·,–,49,·,–
Cc1ccc(CNC(=O)CSc2nc(=O)n3ccc(C)cc3n2)cc1,·,·,–,·,·,·
CCNc1ccc(S(=O)(=O)C(F)(F)F)cc1NC(=O)C12CCC(CC1)C2,–,–,–,–,–,·
Cc1onc(-c2ccccc2)c1C(=O)Nc1sc2c(c1C(N)=O)CCC2,–,–,–,–,–,·
Cn1c(=N)n(CC(O)c2ccco2)c2ccccc21 (configuration not stated),–,–,–,–,–,·
Cc1ccccc1/C=C/C(=O)c1ccc([N+](=O)[O-])o1,·,·,80,46,·,–
COc1ccc(/C=N/Nc2cc(C)nc3ccccc23)cc1,·,·,–,–,·,·
Nc1cc(Cl)ccc1N1CCCCC1,–,–,–,–,–,·
COc1ccc(Nc2nc(-c3ccc(OC)cc3)cs2)cc1,–,–,–,–,–,·
O=C(COc1ccccc1/C=C\c1[nH]c(=O)[nH]c(=O)c1[N+](=O)[O-])Nc1ccccc1,–,–,–,40,–,–
O=C(NC1=C(Nc2ccc(Cl)cc2)C(=O)c2ccccc2C1=O)c1ccccc1,–,–,–,–,–,·
COc1cccc(-c2ccc(C3=CC(=O)CC(C)(C)C3=O)cc2)c1OC,·,·,–,·,·,·
CN1CCCc2cc(C=O)ccc21,–,–,–,–,–,·
Cc1cccc(/C=C/C(=O)c2ccc([N+](=O)[O-])o2)c1,·,·,–,50,·,–
O=C(c1ccc(N2CCN(C(=O)c3ccccc3)CC2)cc1)c1cccc(F)c1,·,·,–,–,·,·
CCN=C1NN=C(c2ccc(C)cc2)CS1,–,–,–,–,–,-52
O=C(Nc1ccc(Cl)c(Cl)c1)Nc1nnc(-c2ccncc2)s1,–,–,–,41,–,–
CCc1nnc(NC(=O)c2ccc3ccccc3n2)s1,–,–,–,–,–,·
Cn1c2ccccc2c(=O)c2cc(C#CC3=CCCCC3)ccc21,·,·,–,–,·,·
COCCN(C(=O)COC(=O)c1c(C)nn(-c2ccccc2)c1C)c1c(N)n(Cc2ccccc2)c(=O)[nH]c1=O,·,·,–,·,·,·
COCCCNc1cc(C)nc2ccccc12,–,–,–,–,–,·
Clc1ccc2[nH]c3c(c2c1)CCc1cn[nH]c1-3,–,–,–,–,–,·
SMILES,G6PDH counter,Diaphorase act,PfG6PD inh,HKDC1 inh,Diaph inh CS,HKDC1 act conf
COc1ccc(NC(=O)N(C)C[C@@H]2OCc3cn(nn3)CCCC(=O)N([C@@H](C)CO)C[C@H]2C)cc1,·,·,–,·,·,·
COc1ccc(CN2CCn3nc(C(=O)NC(C)C)cc3C2=O)cc1,–,–,–,–,–,–
C=CCN(c1ccccc1)S(=O)(=O)c1ccc2c(c1)N(C(C)=O)CCO2,·,·,–,–,·,·
O=C(Nc1ccc(Br)cc1F)c1nc[nH]c1C(=O)N1CCc2ccccc2C1,·,·,–,·,·,·
COc1ccccc1N(C)S(=O)(=O)c1ccc(Cl)c(C(=O)NCC2(N(C)C)CCCCC2)c1,·,·,–,42,·,–
O=c1c2ccccc2oc2cc(C#CC3(O)CCCCC3)ccc12,·,·,–,–,·,·
COC(=O)CSc1ncnc2c1sc1nc(-c3ccco3)c3c(c12)CC(C)(C)OC3,–,–,·,·,–,·
COc1ccc(CN(C)C(=O)CCNS(=O)(=O)c2ccccc2)c(OC)c1,·,·,–,·,·,·
CCOC(=O)C(C(=O)OCC)c1cc(Br)c2noc3c2c1C(=O)c1ccccc1-3,56,–,84,54,62,–
